# Source: ChEMBL document CHEMBL1157407, “Inhibitors of bacterial multidrug efflux pumps from the resin glycosides of Ipomoea murucoides” (2008)
# Tests used:
# Assay type in all cases: functional
# Staphylococcus aureus [1] = assay: Antimicrobial activity against methicillin-resistant Staphylococcus aureus XU212
# Procedure, shortened: (§1)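 Broth microdilution MIC per NCCLS guidelines, at least in duplicate, in cation-adjusted Mueller-Hinton broth (20 mg/L Ca2+, 10 mg/L Mg2+). Strains grown on nutrient agar first. Inoculum 5×10^5 cfu prepared in 0.9% saline against a McFarland standard. Compounds dissolved in DMSO, 2-fold serial dilutions, final 1–512 µg/mL (DMSO ≤3.125% v/v). MIC taken as lowest concentration with no visible growth.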
# Staphylococcus aureus [2] = assay: Antimicrobial activity against Staphylococcus aureus ATCC 25923
# Procedure, shortened: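 Broth microdilution MIC per NCCLS guidelines, at least in duplicate. Inoculum 5×10^5 cfu prepared in 0.9% saline against a McFarland standard. Cation-adjusted Mueller-Hinton broth with 20 mg/L Ca2+ and 10 mg/L Mg2+. Compounds dissolved in DMSO, then 2-fold serial dilutions, final 1–512 μg/mL; DMSO at most 3.125% v/v. MIC is the lowest concentration giving no visible growth.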
# KB = assay: Cytotoxicity against human KB cells after 72 hrs; details: read-out: ED50 (the source's name)
# Procedure, shortened: (§2)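 Cells grown in RPMI 1640 with 10% fetal bovine serum at 37 °C, 5% CO2, humidified. Log-phase cells treated in triplicate with test samples at 0.16–20 μg/mL for 72 h. Growth read by the NCI sulforhodamine method. ED50 is the dose inhibiting 50% of control growth, estimated from a semilog plot of concentration against percentage of viable cells.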
# HEp-2 = assay: Cytotoxicity against human Hep2 cells after 72 hrs; details: HEp-2, 72 h, read-out: ED50 (the source's name); procedure, shortened: as §2
# HeLa = assay: Cytotoxicity against human HeLa cells after 72 hrs; details: read-out: ED50 (the source's name); procedure, shortened: as §2
# Staphylococcus aureus [3] = assay: Antimicrobial activity against epidemic methicillin-resistant Staphylococcus aureus 15 containing mecA gene; procedure, shortened: as §1
# Staphylococcus aureus [4] = assay: Antimicrobial activity against multidrug-resistant Staphylococcus aureus over expressing NorA MDR efflux pump; procedure, shortened: as §1
Compound,MIC (Staphylococcus aureus [1]) [µg/mL],MIC (Staphylococcus aureus [2]) [µg/mL],EC50 (KB) [µg/mL],EC50 (HEp-2) [µg/mL],EC50 (HeLa) [µg/mL],MIC (Staphylococcus aureus [3]) [µg/mL],MIC (Staphylococcus aureus [4]) [µg/mL]
CCCCC[C@H]1CCCCCCCCCC(=O)O[C@H]2[C@H](O[C@H]3[C@H](O1)O[C@H](C)[C@H](O)[C@@H]3O)O[C@@H](C)[C@H](O[C@@H]1O[C@@H](C)[C@H](O[C@@H]3O[C@@H](C)[C@H](OC(=O)[C@@H](C)CC)[C@@H](O)[C@H]3O)[C@@H](O[C@@H]3O[C@@H](C)[C@H](O)[C@@H](O)[C@H]3O)[C@H]1OC(=O)[C@@H](C)CC)[C@H]2O [MURUCOIDIN III],> 512,> 512,15.4,10.7,> 20,> 512,> 512
CCCCC[C@H]1CCCCCCCCCC(=O)O[C@H]2[C@H](O[C@H]3[C@H](O1)O[C@H](C)[C@H](O)[C@@H]3O)O[C@@H](C)[C@H](O[C@@H]1O[C@@H](C)[C@H](O[C@@H]3O[C@@H](C)[C@H](OC(=O)C(C)C)[C@@H](O)[C@H]3O)[C@@H](O[C@@H]3O[C@@H](C)[C@H](O)[C@@H](O)[C@H]3O)[C@H]1OC(=O)[C@@H](C)CC)[C@H]2O [MURUCOIDIN II],> 512,> 512,> 20,> 20,16,> 512,> 512
CCCCC[C@H]1CCCCCCCCCC(=O)O[C@H]2[C@H](O[C@H]3[C@H](O1)O[C@H](C)[C@H](O)[C@@H]3O)O[C@@H](C)[C@H](O[C@@H]1O[C@@H](C)[C@H](O[C@@H]3O[C@@H](C)[C@H](OC(=O)[C@@H](C)CC)[C@@H](O)[C@H]3O)[C@@H](O[C@@H]3O[C@H](CO)[C@@H](O)[C@H](O)[C@H]3O)[C@H]1OC(=O)[C@@H](C)CC)[C@H]2O [MURUCOIDIN IV],> 512,> 512,15,4,> 20,> 512,> 512
CCCCC[C@H]1CCCCCCCCCC(=O)O[C@H]2[C@@H](O)[C@H](O[C@H]3[C@H](O1)O[C@H](C)[C@H](O)[C@@H]3O)O[C@@H](C)[C@@H]2O[C@@H]1O[C@@H](C)[C@H](O[C@@H]2O[C@@H](C)[C@H](OC(=O)C(C)C)[C@@H](O)[C@H]2O)[C@@H](O[C@@H]2O[C@@H](C)[C@H](O)[C@@H](O)[C@H]2O)[C@H]1OC(=O)[C@@H](C)CC [MURUCOIDIN IX],> 512,> 512,> 20,10.2,12.4,> 512,> 512
CCCCC[C@H]1CCCCCCCCCC(=O)O[C@H]2[C@H](O[C@H]3[C@H](O1)O[C@H](C)[C@H](O)[C@@H]3O)O[C@@H](C)[C@H](O[C@@H]1O[C@@H](C)[C@H](O[C@@H]3O[C@@H](C)[C@H](O)[C@@H](O)[C@H]3O)[C@@H](O[C@@H]3O[C@@H](C)[C@H](O)[C@@H](O)[C@H]3O)[C@H]1OC(=O)[C@@H](C)CC)[C@H]2O [MURUCOIDIN I],512,> 512,> 20,> 20,> 20,256,32
CCCCC[C@H]1CCCCCCCCCC(=O)O[C@H]2[C@H](O[C@H]3[C@H](O1)O[C@H](CO)[C@@H](O)[C@@H]3O)O[C@@H](C)[C@H](O[C@@H]1O[C@@H](C)[C@H](O[C@@H]3O[C@@H](C)[C@H](OC(=O)[C@@H](C)CC)[C@@H](O)[C@H]3O)[C@@H](O[C@@H]3O[C@@H](C)[C@H](O)[C@@H](O)[C@H]3O)[C@H]1OC(=O)[C@@H](C)CC)[C@H]2O [MURUCOIDIN VIII],> 512,> 512,17.9,14.2,16.4,> 512,> 512
CCCCC[C@H]1CCCCCCCCCC(=O)O[C@H]2[C@H](O[C@H]3[C@H](O1)O[C@H](CO)[C@@H](O)[C@@H]3O)O[C@@H](C)[C@H](O[C@@H]1O[C@@H](C)[C@H](O[C@@H]3O[C@@H](C)[C@H](OC(=O)C(C)C)[C@@H](O)[C@H]3O)[C@@H](O[C@@H]3O[C@@H](C)[C@H](O)[C@@H](O)[C@H]3O)[C@H]1OC(=O)[C@@H](C)CC)[C@H]2O [MURUCOIDIN VII],512,> 512,> 20,> 20,> 20,256,32
CCCCCCCCCCCC(=O)O[C@H]1[C@H](O[C@@H]2[C@H]3OC(=O)CCCCCCCCC[C@H](CCCCC)O[C@@H]4O[C@H](CO)[C@@H](O)[C@H](O)[C@H]4O[C@H](O[C@H]2C)[C@@H]3O)O[C@@H](C)[C@H](O[C@@H]2O[C@@H](C)[C@H](OC(=O)[C@@H](C)CC)[C@@H](O)[C@H]2O)[C@H]1O[C@@H]1O[C@@H](C)[C@H](O)[C@@H](O)[C@H]1O [MURUCOIDIN VI],512,> 512,> 20,> 20,> 20,256,32
CCCCC[C@H]1CCCCCCCCCC(=O)O[C@H]2[C@@H](O)[C@H](O[C@H]3[C@H](O1)O[C@H](C)[C@H](O)[C@@H]3O)O[C@@H](C)[C@@H]2O[C@@H]1O[C@@H](C)[C@H](O[C@@H]2O[C@@H](C)[C@H](OC(=O)[C@@H](C)CC)[C@@H](O)[C@H]2O)[C@@H](O[C@@H]2O[C@H](CO)[C@@H](O)[C@H](O)[C@H]2O)[C@H]1OC(=O)[C@@H](C)CC [MURUCOIDIN V],256,> 512,> 20,> 20,13.2,128,64
CCCCCCCCCCCC(=O)O[C@H]1[C@H](O[C@@H]2[C@H]3OC(=O)CCCCCCCCC[C@H](CCCCC)O[C@@H]4O[C@H](C)[C@H](O)[C@H](O)[C@H]4O[C@H](O[C@H]2C)[C@@H]3O)O[C@@H](C)[C@H](O[C@@H]2O[C@@H](C)[C@H](OC(=O)[C@@H](C)CC)[C@@H](O)[C@H]2O)[C@H]1O[C@@H]1O[C@H](CO)[C@@H](O)[C@H](O)[C@H]1O [MURUCOIDIN XI],> 512,> 512,12.1,> 20,> 20,> 512,> 512
CCCCC[C@H]1CCCCCCCCCC(=O)O[C@H]2[C@@H](O)[C@H](O[C@H]3[C@H](O1)O[C@H](C)[C@H](O)[C@@H]3O)O[C@@H](C)[C@@H]2O[C@@H]1O[C@@H](C)[C@H](O[C@@H]2O[C@@H](C)[C@H](OC(=O)[C@@H](C)CC)[C@@H](O)[C@H]2O)[C@@H](O[C@@H]2O[C@@H](C)[C@H](O)[C@@H](O)[C@H]2O)[C@H]1OC(=O)CCCCCC[C@H](O)CCCC [MURUCOIDIN X],> 512,> 512,15.7,> 20,> 20,> 512,> 512
CCn1cc(C(=O)O)c(=O)c2cc(F)c(N3CCNCC3)cc21 [NORFLOXACIN],512,> 512,–,> 20,–,256,32
C/C=C(\C)C(=O)O[C@H]1[C@H](O)[C@@H](O)[C@H](O[C@@H]2[C@H]3OC(=O)CCCCCCCCC[C@H](CCCCC)O[C@@H]4O[C@H](C)[C@@H](O)[C@H](O)[C@H]4O[C@@H]4O[C@H](CO)[C@@H](OC(=O)[C@H](C)[C@@H](C)O)[C@H](O)[C@H]4O[C@H](O[C@H]2C)[C@@H]3OC(=O)[C@@H](C)CC)O[C@@H]1C [ORIZABIN IX],256,> 512,> 20,> 20,> 20,256,512
CCCCCCCCCCCC(=O)O[C@H]1[C@H](O[C@@H]2[C@H]3OC(=O)CCCCCCCCC[C@H](CCCCC)O[C@@H]4O[C@H](C)[C@H](O)[C@H](O)[C@H]4O[C@H](O[C@H]2C)[C@@H]3O)O[C@@H](C)[C@H](O[C@@H]2O[C@@H](C)[C@H](OC(=O)[C@@H](C)CC)[C@@H](O)[C@H]2O)[C@H]1O[C@@H]1O[C@@H](C)[C@H](O)[C@@H](O)[C@H]1O [PESCAPREIN III],> 512,> 512,15.7,4.7,> 20,> 512,> 512
COC(=O)[C@H]1[C@H]2C[C@@H]3c4[nH]c5cc(OC)ccc5c4CCN3C[C@H]2C[C@@H](OC(=O)c2cc(OC)c(OC)c(OC)c2)[C@@H]1OC [RESERPINE],–,–,–,> 20,–,–,–
CN(C)[C@@H]1C(O)=C(C(N)=O)C(=O)[C@@]2(O)C(O)=C3C(=O)c4c(O)cccc4[C@@](C)(O)[C@H]3C[C@@H]12 [TETRACYCLINE],512,> 512,–,–,–,256,32
CC[C@]1(O)C[C@@H]2CN(CCc3c([nH]c4ccccc34)[C@@](C(=O)OC)(c3cc4c(cc3OC)N(C)[C@H]3[C@@](O)(C(=O)OC)[C@H](OC(C)=O)[C@]5(CC)C=CCN6CC[C@]43[C@@H]65)C2)C1 [VINBLASTINE],–,–,> 20,> 20,> 20,–,–
